Assay results collected from several papers.
Protocols differ between the studies behind these lines.
Urease: Urease (Canavalia ensiformis, UniProt P07374)
PTGS1: Prostaglandin G/H synthase 1 (PTGS1, Ovis aries, UniProt P05979)
DRD1: D(1A) dopamine receptor (DRD1, Homo sapiens, UniProt P21728)
PTPN11: Tyrosine-protein phosphatase non-receptor type 11 (PTPN11, Homo sapiens, UniProt Q06124)
BCHE: Cholinesterase (BCHE, Equus caballus, UniProt P81908)
SIRT3: NAD-dependent protein deacetylase sirtuin-3, mitochondrial (SIRT3, Homo sapiens, UniProt Q9NTG7)
Somatostatin receptor type 2: Somatostatin receptor type 2 (Rattus norvegicus, UniProt P30680)

| SMILES | target | test | conditions | IC50 [µM] |
| --- | --- | --- | --- | --- |
| O=[N+]([O-])c1ccc(NC(=S)N2CCc3ccccc3C2)c(Cl)c1 | Urease | enzyme activity, inhibitor, absorbance | – | 25.5 |
| CC(=O)NO | Urease | enzyme activity, inhibitor | – | 20.4 |
| Cc1ccn2c(Nc3ccccc3)c(-c3ccc(S(C)(=O)=O)cc3)nc2c1 | PTGS1 | enzyme activity, inhibitor, fluorescence | – | 55.1 |
| O=Cc1ccc2[nH]ncc2c1 | Ribosomal protein S6 kinase alpha-3 (RPS6KA3, Homo sapiens, UniProt P51812) | enzyme activity, inhibitor | – | ~350 |
| C[C@@H]1Cc2ccccc2N1C(=O)NCCCCN(C)[C@@H]1Cc2cccc3[nH]c(=O)n(c23)C1 | DRD1 | ligand displacement, radioligand | – | > 10 |
| Cc1cc(Nc2cc(CN3CCOCC3)c3nc(C)c(Cc4ccc(Cl)cc4F)n3n2)n[nH]1 | BDNF/NT-3 growth factors receptor (NTRK2, Homo sapiens, UniProt Q16620) | enzyme activity, inhibitor, TR-FRET | – | 0.095 |
| N[C@@H](CC(=O)O)C(=O)N[C@@H](Cc1ccccc1)C(=O)O | PTPN11 | enzyme activity, inhibitor, absorbance | pH 7.4 | 109 |
| COC(=O)[C@H](Cc1ccc(OP(=O)(O)O)c(OP(=O)(O)O)c1)NC(=O)OCC1c2ccccc2-c2ccccc21 | Signal transducer and activator of transcription 5A, SH2 (Homo sapiens, UniProt P42229) | ligand displacement, FP | – | 15.8 |
| CS(=O)(=O)c1ccc(-c2nc3ccccn3c2Nc2ccccc2)cc1 | PTGS1 | enzyme activity, inhibitor, fluorescence | – | 18.1 |
| COCCN1CCN(c2nccc(NCc3ccccc3)n2)CC1 | BCHE | enzyme activity, inhibitor | – | > 100 |
| CCN(CC)CCCC[C@H](NC(=O)[C@H](CC(C)C)NC(=O)[C@H](C)NC(=O)[C@H](Cc1ccccc1)NC(=O)c1ccc(C(C)(C)C)cc1)C(=O)N[C@@H](CO)C(=O)OC | Chromobox protein homolog 8 (Homo sapiens, UniProt Q9HC52) | ligand displacement, TR-FRET | – | 0.56 |
| C=C(NC(=O)[C@H](CCCCNC(=S)NCCCCCCCCCCCC)NS(C)(=O)=O)C(=O)N[C@@H](CCCNC(=N)N)C(N)=O | SIRT3 | enzyme activity, inhibitor | – | 2.9 |
| Cc1cc(-c2ccc(NC(=O)[C@H](CCCCNC(=O)CCN3C(=O)CC(SCC(=O)N[C@H](Cc4ccccc4)C(=O)N[C@H]4CSSC[C@@H](C(=O)N[C@H](C(=O)O)[C@@H](C)O)NC(=O)[C@H]([C@@H](C)O)NC(=O)[C@H](CCCCN)NC(=O)[C@@H](Cc5c[nH]c6ccccc56)NC(=O)[C@H](Cc5ccc(O)cc5)NC4=O)C3=O)NC(=O)CN3CCN(CC(=O)O)CCN(CC(=O)O)CCN(CC(=O)O)CC3)c(C)c2)ccc1N=Nc1ccc2c(S(=O)(=O)O)cc(S(=O)(=O)O)c(N)c2c1O (stereo partly shown) | Somatostatin receptor type 2 | ligand displacement | – | 0.00916 |
| CC(C)(C)n1nc(-c2ccc3nc(OC4CC4)ccc3c2)c(C(N)=O)c1N | Calcium/calmodulin-dependent protein kinase type 1D (CAMK1D, Homo sapiens, UniProt Q8IU85) | cell-free assay | – | > 10 |
| C[C@@H](O)[C@@H]1NC(=O)[C@H](CCCCN)NC(=O)[C@@H](Cc2c[nH]c3ccccc23)NC(=O)[C@H](Cc2ccc(O)cc2)NC(=O)[C@@H](NC(=O)[C@@H](Cc2ccccc2)NC(=O)CCC(C(=O)O)N2CCN(CC(=O)O)CCN(C(CCC(=O)O)C(=O)O)CC2)CSSC[C@@H](C(=O)N[C@H](CO)[C@@H](C)O)NC1=O (stereo partly shown) | Somatostatin receptor type 2 | ligand displacement, radioligand | – | 0.0337 |
| O=C1Nc2ccc(I)cc2/C1=C/c1cc(Br)c(O)c(Br)c1 | Ribosomal protein S6 kinase alpha-3, N-terminal kinase domain (RPS6KA3, Homo sapiens, UniProt P51812) | enzyme activity, inhibitor, FP | – | 1 |
| N[C@@H](Cc1ccccc1)C(=O)N[C@@H](CC(=O)O)C(=O)N[C@@H](Cc1ccccc1)C(=O)O | PTPN11 | enzyme activity, inhibitor, absorbance | pH 7.4 | 97.9 |

| SMILES | target | test | conditions | IC50 [µM] |
| --- | --- | --- | --- | --- |
| CN(CCCCNC(=O)c1cc2ccccc2[nH]1)[C@@H]1Cc2cccc3[nH]c(=O)n(c23)C1 | DRD1 | ligand displacement, radioligand | – | > 9.2 |
| CC[C@@H](C(=O)Nc1ccc(C(N)=O)c(F)c1)n1cc(OC)c(-c2cc(Cl)ccc2-n2cc(C(F)(F)F)nn2)cc1=O | Coagulation factor VII (F7, Homo sapiens, UniProt P08709) | enzyme activity, inhibitor | – | 1.9 |
| N#CC1(c2ccc(NC(=O)c3cccnc3NCc3ccncc3)cc2)CCCC1 | Mitogen-activated protein kinase kinase kinase 20 (MAP3K20, Homo sapiens, UniProt Q9NYL2) | enzyme activity, inhibitor, mass spectrometry | – | 0.21 |
| CCCOc1c(O)cc(Br)c2c1CN1CCc3cc(OCC(F)F)c(O)cc3[C@@H]1C2 | DRD1 | cAMP, antagonist, TR-FRET | – | 0.188 |
| Cc1c(Br)cc(NC(=O)C(c2ccccc2)S(=O)(=O)O)cc1Br (stereo not shown) | Tyrosine-protein phosphatase non-receptor type 9 (PTPN9, Homo sapiens, UniProt P43378) | enzyme activity, inhibitor, absorbance | – | > 200 |
| OCCN1CCN(c2nccc(NCc3ccccc3)n2)CC1 | BCHE | enzyme activity, inhibitor | – | > 100 |
| CC(NC(=O)c1ccccc1/N=C/c1c(O)ccc2ccccc12)c1ccccc1 (stereo not shown) | SIRT3 | enzyme activity, inhibitor, HPLC | – | 150 |
| CC1=C[C@@]2(C[C@H](C)[C@H]3CC=C(C)C(=O)[C@@H]3O2)OC1=O | PTPN11 | enzyme activity, inhibitor | – | > 500 |
| Cc1ccc(Nc2c(-c3ccc(S(C)(=O)=O)cc3)nc3cc(C)ccn23)cc1 | PTGS1 | enzyme activity, inhibitor, fluorescence | – | 33.9 |
| [O-][S+]1CCN(c2nccc(NCc3ccccc3)n2)CC1 | BCHE | enzyme activity, inhibitor | – | > 100 |
| CC1=C[C@@]2(C[C@H](C)[C@H]3CC=C(C)[C@@H](O[C@@H]4O[C@H](CO)[C@@H](O)[C@H](O)[C@H]4O)[C@@H]3O2)OC1=O | PTPN11 | enzyme activity, inhibitor | – | 90.5 |
| CC(=O)N1C[C@@H](CCN2CCC(c3c[nH]c4ccccc34)CC2)c2ccccc21 | Sodium-dependent serotonin transporter (SLC6A4, Homo sapiens, UniProt P31645) | ligand displacement, radioligand | cell membranes | 0.182 |
| CCN(CC)c1ccc(C=O)cc1 | Aldehyde dehydrogenase, dimeric NADP-preferring (ALDH3A1, Homo sapiens, UniProt P30838) | enzyme activity, inhibitor, absorbance | – | 15.1 |
| CN(C)CC#Cc1ccc2[nH]c3c(c2c1)-c1nc(N)ncc1CCC3 | Dual specificity mitogen-activated protein kinase kinase 2 (MAP2K2, Homo sapiens, UniProt P36507) | enzyme activity, inhibitor, radiometric | – | > 10 |
| CN1CCN(c2ccc(Nc3ncc4cc(C#N)c(=O)n(C5CCCC5)c4n3)cc2)CC1 | Mitogen-activated protein kinase kinase kinase 9 (MAP3K9, Homo sapiens, UniProt P80192) | enzyme activity, inhibitor | – | 0.477 |
| C=C(NC(=O)[C@H](CCCCNC(=S)CCCCCCCCCCCCC)NS(C)(=O)=O)C(=O)N[C@@H](CCCNC(=N)N)C(N)=O | SIRT3 | enzyme activity, inhibitor | – | 3.7 |
| COc1ccc2c(c1OCc1ccc(OC(F)(F)F)cc1)C[C@@H](C(=O)O)N(c1nc3ccc(F)cc3o1)C2 | Type-2 angiotensin II receptor (AGTR2, Homo sapiens, UniProt P50052) | cell-free assay, TR-FRET | – | 0.159 |
